Experimental data published in ChEMBL document CHEMBL1144781, “Identification of promiscuous small molecule activators in high-throughput enzyme activation screens” (J Med Chem, 2008).
Activity calls are given as the source filed them. The rule behind the calls is not given here.

Experiments:
Caspase-3 (Homo sapiens) = biological target: T1, Caspase-3 (Homo sapiens) (UniProt P42574); assay: Activation of caspase 3 after 30 mins
T1 sequence (whole entry): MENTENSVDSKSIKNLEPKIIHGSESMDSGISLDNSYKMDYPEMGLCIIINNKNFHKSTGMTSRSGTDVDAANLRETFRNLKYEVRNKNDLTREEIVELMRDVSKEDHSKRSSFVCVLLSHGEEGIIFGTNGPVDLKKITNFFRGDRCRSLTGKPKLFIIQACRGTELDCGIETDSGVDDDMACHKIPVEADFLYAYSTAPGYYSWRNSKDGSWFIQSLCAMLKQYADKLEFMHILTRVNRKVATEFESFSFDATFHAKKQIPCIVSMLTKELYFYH

Caspase-2 = biological target: T2, Caspase-2 (Homo sapiens, UniProt P42575); assay: Activation of procaspase 2 after 24 hrs
T2 sequence (P42575 whole entry): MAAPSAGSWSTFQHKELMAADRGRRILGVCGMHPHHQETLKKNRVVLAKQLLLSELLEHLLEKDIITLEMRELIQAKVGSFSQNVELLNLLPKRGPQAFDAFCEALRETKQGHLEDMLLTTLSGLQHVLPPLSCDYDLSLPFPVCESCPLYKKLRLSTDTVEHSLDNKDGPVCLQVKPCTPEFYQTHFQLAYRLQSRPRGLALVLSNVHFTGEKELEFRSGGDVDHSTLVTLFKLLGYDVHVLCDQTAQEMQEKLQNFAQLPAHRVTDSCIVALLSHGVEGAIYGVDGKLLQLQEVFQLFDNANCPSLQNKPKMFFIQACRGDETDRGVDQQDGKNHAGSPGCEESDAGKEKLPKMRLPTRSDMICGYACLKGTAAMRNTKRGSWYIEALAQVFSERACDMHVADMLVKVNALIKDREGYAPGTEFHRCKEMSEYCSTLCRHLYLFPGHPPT

[1] = Activation of alkaline phosphatase after 30 mins
Caspase-2 (Homo sapiens) [2] = biological target: T3, Caspase-2 (Homo sapiens) (UniProt P42575); assay: Increase in procaspase 2 activity after 30 mins in presence of surfactant CHAPS
T3 sequence (whole entry): T2 sequence (P42575 whole entry)
How it was run: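 Procaspase-2 was preincubated with compound for a short time (30 min) in CHAPS-containing buffer. Ac-VDVAD-pNA cleavage was then followed by absorbance at 405 nm.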

Caspase-2 (Homo sapiens) [3] = biological target: T3, Caspase-2 (Homo sapiens); assay: Increase in procaspase 2 activity after 16 hrs in presence of surfactant CHAPS
How it was run: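 Procaspase-2 was incubated with compound for 16 h in buffer containing CHAPS. Activity was then read by adding Ac-VDVAD-pNA substrate and monitoring absorbance at 405 nm.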

[4] = Activation of procaspase 2 in presence of BSA

Row | SMILES | Activity (Caspase-3 (Homo sapiens)) | EC50 (Caspase-2) | further results
1 | CC1CCCN(CC(O)COc2ccc(C34CC5CC(CC(C5)C3)C4)cc2)C1 (stereo unspecified) | Active | 25 µM | 
2 | NCCCNCCNCCCN | Active | 50 µM | Activity [1]: Active
3 | CCCCCCCCCCCCCCCC[n+]1ccccc1 |  | 21 µM | 
4 | CCCCCCCCCCNC(=O)CCC |  | 66 µM | 
5 | C[C@@H](CCC(=O)NCCC[N+](C)(C)CCCS(=O)(=O)[O-])[C@H]1CC[C@H]2[C@@H]3[C@H](O)C[C@@H]4C[C@H](O)CC[C@]4(C)[C@H]3C[C@H](O)[C@]12C | Active |  | Activity [4]: inactive

More lines, in order of falling EC50 (Caspase-2), values ahead:

Row | Activity (Caspase-3 (Homo sapiens)) | EC50 (Caspase-2) | SMILES | further results
6 |  | 50 µM | Cc1cc(NNC(=O)C(c2ccccc2)c2ccccc2)c2ccc(C)c(C)c2n1 | 
7 | Active | 25 µM | CN(C)CCNC(=O)COc1ccc(C23CC4CC(CC(C4)C2)C3)cc1 | Activity (Caspase-2 (Homo sapiens) [2]): inactive; Activity (Caspase-2 (Homo sapiens) [3]): Active
8 | Active | 8.5 µM | NCCCNCCCCNCCCN [SPERMINE] | 
